Source: ChEMBL document CHEMBL5653605, “Reduced VEGF production, angiogenesis, and vascular regrowth contribute to the antitumor properties of dual mTORC1/mTORC2 inhibitors” (Cancer Res, 2011)
The source made the active and inactive calls.

Key:
[1] = test system: Pancreatic islet cell carcinoma; test: Antitumor activity against pancreatic islet cell carcinoma in RIP-Tag2 mouse assessed as reduction in VEGF production by measuring reduction in fluorescence in entire tumor at 75 mg/kg, po bid administered via gavage and measured after 7 days by immunohistochemical staining based confocal microscopic analysis relative to control; assay type: functional; set-up: scale not given: the % may be the effect or the level left; conditions: time 7 day
In short: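 Treatment began in RIP-Tag2 mice at 9–10 weeks: 75 mg/kg gavage BID for 1, 4 or 7 days, or 20 mg/kg ip QD for 7 days; vehicle Labrifil or water. Tissue fixed by vascular perfusion and 60–80 µm sections stained for VEGF with CD31. VEGF fluorescence intensity measured over whole tumor, tumor cells, or tumor vessels. 3–8 mice/group; ANOVA, Fisher PLSD.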

[2] = test system: Pancreatic islet cell carcinoma; test: Antitumor activity against pancreatic islet cell carcinoma in RIP-Tag2 mouse assessed as reduction in VEGF-A expression at 75 mg/kg, po bid administered via gavage and measured after 1 to 7 days by immunoprecipitation based densitometric analysis relative to control; assay type: functional; set-up: scale not given: the % may be the effect or the level left; conditions: time 1-7 day
In short: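 VEGF in tumor lysates from treated RIP-Tag2 mice (9–10 weeks old at start; 75 mg/kg gavage BID or 20 mg/kg ip QD) measured with mouse angiogenesis antibody arrays, read as pixel density. 3–8 mice/group, SEM; ANOVA with Fisher PLSD.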

[3] = Inhibition of MAPK (unknown origin) signaling axis assessed as reduction in phosphorylated ERK1/2 level by cell based assay; conditions: Homo sapiens
[4] = test system: Pancreatic islet cell carcinoma; test: Additive antitumor activity in pancreatic islet cell carcinoma in RIP-Tag2 mouse assessed as reduction in proliferation by measuring reduction in phospho-histone H3 level at 100 mg/kg, po bid administered via gavage for 4 days in presence of OSI-930 by immunohistochemistry analysis; assay type: functional, organism-based; conditions: time 4.0 day
[5] = test system: Pancreatic islet cell carcinoma; test: Antivascular activity in pancreatic islet cell carcinoma in RIP-Tag2 mouse assessed as reduction in intratumoral hemorrhage by measuring reduction in TER-119 immunoreactivity at 75 mg/kg, po bid pretreated with OSI-930 for 7 days at 200 mg/kg, po followed by compound administration and measured after 4 days by confocal microscopic analysis relative to control; assay type: functional; set-up: scale not given: the % may be the effect or the level left; conditions: time 4 day
In short: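 Regrowth design in 10-week-old RIP-Tag2 mice: OSI-930 200 mg/kg gavage QD for 7 days, then 4 days of vehicle, 75 mg/kg gavage BID, or 20 mg/kg ip QD; controls received vehicle for 11 days. Perfusion-fixed sections stained for CD31 for vessel density or for the erythrocyte marker TER-119, quantified by confocal microscopy. 3–8 mice/group; ANOVA, Fisher PLSD.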

[6] = Drug concentration in nu/nu CD-1 mouse plasma xenografted with human GEO cells at 75 mg/kg administered for 14 days and measured 8 hr post last dose; assay type: ADME, organism-based
[7] = biological target: DNA-dependent protein kinase catalytic subunit (Homo sapiens, UniProt P78527); test: Inhibition of DNA-PK (unknown origin) assessed as reduction in phosphorylated RPA32 level by cell based assay
DNA-dependent protein kinase catalytic subunit, sequence (P78527 whole entry): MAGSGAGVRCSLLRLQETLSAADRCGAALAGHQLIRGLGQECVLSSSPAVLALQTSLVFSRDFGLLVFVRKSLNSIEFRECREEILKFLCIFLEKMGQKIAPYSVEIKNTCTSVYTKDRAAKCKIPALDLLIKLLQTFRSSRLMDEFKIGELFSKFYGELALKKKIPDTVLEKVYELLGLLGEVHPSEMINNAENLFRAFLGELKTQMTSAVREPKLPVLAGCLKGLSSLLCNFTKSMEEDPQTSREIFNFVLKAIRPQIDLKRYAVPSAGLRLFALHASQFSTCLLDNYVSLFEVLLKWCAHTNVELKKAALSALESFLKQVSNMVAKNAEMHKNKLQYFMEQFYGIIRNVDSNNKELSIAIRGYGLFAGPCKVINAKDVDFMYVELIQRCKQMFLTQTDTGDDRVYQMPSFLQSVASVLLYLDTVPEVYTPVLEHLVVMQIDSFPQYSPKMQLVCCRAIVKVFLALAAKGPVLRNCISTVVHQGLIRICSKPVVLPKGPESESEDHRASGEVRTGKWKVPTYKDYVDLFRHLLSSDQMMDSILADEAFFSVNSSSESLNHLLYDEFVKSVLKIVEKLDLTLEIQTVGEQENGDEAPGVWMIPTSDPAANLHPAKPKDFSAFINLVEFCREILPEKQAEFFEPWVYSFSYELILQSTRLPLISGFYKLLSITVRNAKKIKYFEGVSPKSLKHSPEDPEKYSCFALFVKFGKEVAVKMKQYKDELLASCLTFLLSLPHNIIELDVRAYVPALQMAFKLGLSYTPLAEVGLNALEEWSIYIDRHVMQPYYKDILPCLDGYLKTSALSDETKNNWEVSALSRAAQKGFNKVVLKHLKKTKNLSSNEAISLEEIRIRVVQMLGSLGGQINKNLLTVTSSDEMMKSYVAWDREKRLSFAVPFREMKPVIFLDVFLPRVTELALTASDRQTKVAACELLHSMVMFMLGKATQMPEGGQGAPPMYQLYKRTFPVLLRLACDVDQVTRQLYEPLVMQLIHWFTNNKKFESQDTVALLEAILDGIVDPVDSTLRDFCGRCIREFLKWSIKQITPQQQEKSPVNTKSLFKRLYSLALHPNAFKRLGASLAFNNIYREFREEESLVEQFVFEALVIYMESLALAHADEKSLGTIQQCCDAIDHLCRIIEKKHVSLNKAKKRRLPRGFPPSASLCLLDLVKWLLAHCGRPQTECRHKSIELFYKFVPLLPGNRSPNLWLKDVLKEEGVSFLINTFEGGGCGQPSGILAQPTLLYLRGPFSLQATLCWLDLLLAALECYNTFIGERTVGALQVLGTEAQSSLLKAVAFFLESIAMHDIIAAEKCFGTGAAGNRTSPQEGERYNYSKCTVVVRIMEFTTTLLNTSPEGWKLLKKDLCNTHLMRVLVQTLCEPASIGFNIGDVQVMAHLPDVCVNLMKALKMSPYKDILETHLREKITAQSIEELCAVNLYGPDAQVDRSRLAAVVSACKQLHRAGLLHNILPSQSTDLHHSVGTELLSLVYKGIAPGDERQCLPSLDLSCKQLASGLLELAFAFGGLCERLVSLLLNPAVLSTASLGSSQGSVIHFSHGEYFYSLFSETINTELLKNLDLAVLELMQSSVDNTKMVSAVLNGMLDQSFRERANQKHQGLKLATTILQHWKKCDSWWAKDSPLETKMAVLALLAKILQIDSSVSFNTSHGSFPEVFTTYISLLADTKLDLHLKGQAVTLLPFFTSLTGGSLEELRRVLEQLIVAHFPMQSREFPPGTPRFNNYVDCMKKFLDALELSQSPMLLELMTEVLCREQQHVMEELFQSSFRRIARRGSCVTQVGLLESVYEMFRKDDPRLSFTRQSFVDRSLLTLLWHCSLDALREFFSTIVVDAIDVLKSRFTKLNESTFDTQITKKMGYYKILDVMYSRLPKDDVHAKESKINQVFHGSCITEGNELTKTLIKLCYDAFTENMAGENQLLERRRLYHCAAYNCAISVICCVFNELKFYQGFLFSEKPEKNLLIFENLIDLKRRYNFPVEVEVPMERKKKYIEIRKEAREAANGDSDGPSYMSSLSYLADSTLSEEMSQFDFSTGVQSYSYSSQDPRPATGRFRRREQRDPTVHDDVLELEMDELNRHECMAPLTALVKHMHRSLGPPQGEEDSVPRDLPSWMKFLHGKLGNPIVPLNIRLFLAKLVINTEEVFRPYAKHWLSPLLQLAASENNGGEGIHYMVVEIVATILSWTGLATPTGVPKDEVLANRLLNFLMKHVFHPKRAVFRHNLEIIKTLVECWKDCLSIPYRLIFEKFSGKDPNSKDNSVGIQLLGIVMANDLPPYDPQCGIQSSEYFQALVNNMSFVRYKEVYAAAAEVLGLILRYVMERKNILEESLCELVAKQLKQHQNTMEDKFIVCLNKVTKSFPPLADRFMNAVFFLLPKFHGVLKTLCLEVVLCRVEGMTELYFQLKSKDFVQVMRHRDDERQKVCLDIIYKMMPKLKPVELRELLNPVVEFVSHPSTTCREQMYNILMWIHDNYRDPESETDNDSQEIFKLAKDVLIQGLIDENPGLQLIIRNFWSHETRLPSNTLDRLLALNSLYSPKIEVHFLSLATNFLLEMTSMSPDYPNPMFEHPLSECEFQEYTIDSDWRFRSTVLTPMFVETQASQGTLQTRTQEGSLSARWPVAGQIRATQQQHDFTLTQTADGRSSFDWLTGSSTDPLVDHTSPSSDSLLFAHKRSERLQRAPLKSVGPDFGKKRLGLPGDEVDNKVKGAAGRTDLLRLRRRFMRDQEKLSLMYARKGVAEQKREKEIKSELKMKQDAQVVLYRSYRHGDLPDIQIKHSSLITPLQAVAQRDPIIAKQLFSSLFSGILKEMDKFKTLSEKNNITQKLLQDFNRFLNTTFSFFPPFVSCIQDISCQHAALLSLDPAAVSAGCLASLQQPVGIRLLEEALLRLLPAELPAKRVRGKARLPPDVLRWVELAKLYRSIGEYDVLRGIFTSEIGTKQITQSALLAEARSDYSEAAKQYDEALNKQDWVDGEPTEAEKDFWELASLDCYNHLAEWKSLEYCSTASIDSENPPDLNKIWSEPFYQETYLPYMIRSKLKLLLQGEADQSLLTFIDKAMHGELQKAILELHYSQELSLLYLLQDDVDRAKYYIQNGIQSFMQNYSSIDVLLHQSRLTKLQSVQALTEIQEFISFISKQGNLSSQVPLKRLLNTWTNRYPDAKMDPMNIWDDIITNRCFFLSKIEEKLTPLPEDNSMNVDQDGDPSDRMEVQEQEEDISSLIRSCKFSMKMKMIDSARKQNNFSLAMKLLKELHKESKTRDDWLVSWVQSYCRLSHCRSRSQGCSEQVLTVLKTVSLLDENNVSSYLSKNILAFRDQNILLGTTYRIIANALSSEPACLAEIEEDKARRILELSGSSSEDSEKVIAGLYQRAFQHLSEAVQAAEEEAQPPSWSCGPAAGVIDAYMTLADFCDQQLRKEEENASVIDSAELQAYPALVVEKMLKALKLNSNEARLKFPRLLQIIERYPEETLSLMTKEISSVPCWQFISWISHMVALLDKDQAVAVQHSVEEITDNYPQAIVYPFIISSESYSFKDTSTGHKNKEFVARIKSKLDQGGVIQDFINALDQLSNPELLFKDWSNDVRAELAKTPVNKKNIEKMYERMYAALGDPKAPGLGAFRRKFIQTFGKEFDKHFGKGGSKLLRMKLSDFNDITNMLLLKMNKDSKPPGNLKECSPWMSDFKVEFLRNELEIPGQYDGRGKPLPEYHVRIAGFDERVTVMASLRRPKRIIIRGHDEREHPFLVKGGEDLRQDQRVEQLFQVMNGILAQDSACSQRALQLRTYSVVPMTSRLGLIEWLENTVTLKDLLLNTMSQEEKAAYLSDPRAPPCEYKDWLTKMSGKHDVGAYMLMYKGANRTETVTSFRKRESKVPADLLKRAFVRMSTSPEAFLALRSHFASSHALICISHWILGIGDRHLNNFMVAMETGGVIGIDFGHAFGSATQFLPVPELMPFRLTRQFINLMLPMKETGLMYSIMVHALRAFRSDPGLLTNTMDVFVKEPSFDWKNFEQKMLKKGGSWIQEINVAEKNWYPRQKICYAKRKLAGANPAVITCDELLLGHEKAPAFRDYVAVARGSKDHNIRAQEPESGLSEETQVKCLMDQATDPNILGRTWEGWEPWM

[8] = Drug concentration in nu/nu CD-1 mouse plasma xenografted with human GEO cells at 75 mg/kg administered for 14 days and measured 1 hr post last dose; assay type: ADME, organism-based
[9] = biological target: Epidermal growth factor receptor (Homo sapiens, UniProt P00533); test: Inhibition of EGFR phosphorylation (unknown origin) by cell based assay
[10] = test system: Pancreatic islet cell carcinoma; test: Antitumor activity against pancreatic islet cell carcinoma in RIP-Tag2 mouse assessed as reduction in cell proliferation at 75 mg/kg, po bid administered via gavage and measured after 7 days by immunohistochemistry analysis; assay type: functional, organism-based; conditions: time 7.0 day
In short: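 RIP-Tag2 mice aged 9–10 weeks dosed by gavage BID for 7 days; vehicle Labrifil or water. Mice fixed by vascular perfusion, tumors cut into 60–80 µm sections. Proliferating cells stained for phospho-histone H3 and apoptotic cells for activated caspase-3. Sections imaged by fluorescence/confocal microscopy. Body weight checked daily, fluids given if loss exceeded 10%. 3–8 mice per group, SEM, ANOVA with Fisher PLSD.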

[11] = biological target: Eukaryotic translation initiation factor 4E-binding protein 1 (Homo sapiens) (UniProt Q13541); test: Inhibition of 4E-BP1 phosphorylation at Ser 37/46 residues in serum deprived/insulin stimulated human OVCAR-3 cells harboring PTEN and wild type PI3K preincubated for 2 hrs followed by insulin stimulation and measured immediately by Western blot analysis; assay type: cell-based; conditions: dose 0.001-10 µM
Eukaryotic translation initiation factor 4E-binding protein 1 (Homo sapiens), sequence (Q13541 whole entry): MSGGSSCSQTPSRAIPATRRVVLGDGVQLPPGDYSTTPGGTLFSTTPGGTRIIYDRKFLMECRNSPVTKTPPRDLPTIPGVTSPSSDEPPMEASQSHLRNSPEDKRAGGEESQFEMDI

[12] = biological target: Proto-oncogene tyrosine-protein kinase receptor Ret (Homo sapiens) (UniProt P07949); test: Inhibition of RET (unknown origin) at 3 uM by Ambit Kinomescan assay relative to control
[13] = test system: Pancreatic islet cell carcinoma; test: Antivascular activity in pancreatic islet cell carcinoma in RIP-Tag2 mouse assessed as suppression of tumor regrowth by measuring reduction in vessel density at 75 mg/kg, po bid administered via gavage pretreated with OSI-930 for 7 days at 200 mg/kg, po followed by compound administration and measured after 4 days (reference value: 18%); assay type: functional; set-up: scale not given: the % may be the effect or the level left; conditions: time 4 day
In short: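 10-week-old RIP-Tag2 mice given OSI-930 200 mg/kg QD by gavage for 7 days, then 75 mg/kg BID by gavage for 4 days. Mice fixed by vascular perfusion; 60–80 µm tumor sections immunostained for endothelial cells; vessel area density from fluorescence images at threshold 30–50. 3–8 mice per group; ANOVA with Fisher PLSD.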

Mus musculus [14] = test: In vivo inhibition of S6K phosphorylation in RIP-Tag2 mouse with pancreatic islet cell carcinoma 75 mg/kg, po bid administered via gavage and measured after 7 days by immunohistochemistry; assay type: functional, organism-based; conditions: time 7.0 day
In short: (§1)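 RIP-Tag2 mice aged 9–10 weeks dosed 75 mg/kg BID by gavage for 7 days, vehicle Labrifil or water; perfusion fixation, 60–80 µm tumor sections immunostained for phospho-4E-BP1, phospho-Akt or phospho-S6K with CD31; fluorescence/confocal imaging; 3–8 mice per group.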

[15] = biological target: Proto-oncogene tyrosine-protein kinase Src (Homo sapiens, UniProt P12931); test: Inhibition of SRC (unknown origin) assessed as reduction in phosphorylated FAK level by cell based assay
Proto-oncogene tyrosine-protein kinase Src, sequence (P12931 2-536 limits assumed): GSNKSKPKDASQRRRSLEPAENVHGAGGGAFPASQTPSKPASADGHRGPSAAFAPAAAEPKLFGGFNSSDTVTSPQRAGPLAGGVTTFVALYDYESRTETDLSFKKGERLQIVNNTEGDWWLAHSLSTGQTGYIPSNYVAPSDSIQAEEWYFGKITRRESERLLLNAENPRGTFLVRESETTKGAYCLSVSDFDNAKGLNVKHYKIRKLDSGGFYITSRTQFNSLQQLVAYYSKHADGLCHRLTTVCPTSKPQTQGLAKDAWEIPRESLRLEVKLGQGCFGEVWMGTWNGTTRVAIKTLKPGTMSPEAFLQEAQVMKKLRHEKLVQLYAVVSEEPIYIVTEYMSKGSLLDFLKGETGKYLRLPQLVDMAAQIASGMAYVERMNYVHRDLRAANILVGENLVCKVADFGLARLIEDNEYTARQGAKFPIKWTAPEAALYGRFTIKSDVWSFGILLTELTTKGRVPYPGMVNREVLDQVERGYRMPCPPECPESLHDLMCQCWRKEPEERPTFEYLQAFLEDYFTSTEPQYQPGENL

mTORC2 = mTORC2 (Homo sapiens, UniProt P42345); test: Competitive inhibition of mTORC2 immunoprecipitated from human HeLa cells using His-tagged 4E-BP1 as substrate incubated for 30 mins in presence of ATP by chemiluminescence based ELISA
In short: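 Native mTORC1 or mTORC2 complex immunoprecipitated from HeLa lysates; kinase reaction run at 1 mM ATP.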

Mus musculus [16] = test: In vivo inhibition of AKT phosphorylation in RIP-Tag2 mouse with pancreatic islet cell carcinoma 75 mg/kg, po bid administered via gavage and measured after 7 days by immunohistochemistry; assay type: functional, organism-based; conditions: time 7.0 day; in short: as §1
[17] = test system: Pancreatic islet cell carcinoma; test: Additive antitumor activity in pancreatic islet cell carcinoma in RIP-Tag2 mouse assessed as induction of apoptosis by measuring increase in activated caspase-3 level at 100 mg/kg, po bid administered via gavage for 4 days in presence of OSI-930 by immunohistochemistry analysis relative to control; assay type: functional; conditions: time 4 day
[18] = biological target: Phosphatidylinositol 4,5-bisphosphate 3-kinase catalytic subunit delta isoform (Homo sapiens) (UniProt O00329); test: Inhibition of PI3Kdelta (unknown origin) at 3 uM by Ambit Kinomescan assay relative to control
[19] = test system: Pancreatic islet cell carcinoma; test: Antivascular activity against pancreatic islet cell carcinoma in RIP-Tag2 mouse assessed as reduction in CD31-positive tumor blood vessels at 75 mg/kg, po bid administered via gavage and measured after 7 days by immunohistochemical staining based fluorescence microscopic analysis relative to control; assay type: functional; set-up: scale not given: the % may be the effect or the level left; conditions: time 7 day
In short: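 For 7 days, RIP-Tag2 mice, 9–10 weeks old, received 75 mg/kg gavage BID, 200 mg/kg gavage QD, or 20 mg/kg ip QD. Perfusion-fixed tumors cut at 60–80 µm and stained for CD31 and type IV collagen basement membrane. Vessel area density from fluorescence images with threshold 30–50; sprouts and empty basement membrane sleeves examined by confocal microscopy. 3–8 mice/group; ANOVA, Fisher PLSD.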

With Nc1nccn2c1c(-c1cc3cccc(Cl)c3[nH]1)nc2[C@H]1CC[C@H](C(=O)O)CC1 the Activity [1] was 45%, the Activity [2] was 72% and the IC50 [3] was > 40 µM. The Activity [4] was “Active”, the Activity [5] was 50% and the concentration at 344 h [6] was 13.2 µM. The IC50 [7] was > 40 µM, the concentration at 337 h [8] was 25.6 µM and the IC50 [9] was > 40 µM. The Activity [10] was “Active”, the inhibition [11] was “Dose-Dependent Effect” and the inhibition [12] was > 90%. The Activity [13] was 40%, the inhibition (Mus musculus [14]) was “Active” and the IC50 [15] was > 40 µM. For the same compound, the IC50 (mTORC2) was 0.007 µM, the inhibition (Mus musculus [16]) was “Active” and the Activity [17] was 700%. For the same compound, the inhibition [18] was > 90% and the Activity [19] was 23%.
